Experimental data gathered from unrelated publications.
Organism: Klebsiella pneumoniae
Observed: microbial growth

Compound	method	strain	time	MIC
CCC[C@@H]1C[C@@H](C(=O)N[C@@H]([C@H]2O[C@H](SC)[C@H](O)[C@@H](O)[C@H]2O)[C@H](C)Cl)N(C)C1	broth dilution	ATCC700603		640 µM
Cc1c(CN(C)C(=O)/C=C/c2cnc3c(c2)CC(CCN)C(=O)N3)oc2ccccc12.Cl (stereo not drawn)	broth dilution	BAA2472		16 mg/L
CC1(C)S[C@@H]2[C@H](NC(=O)COc3ccccc3)C(=O)N2[C@H]1C(=O)O	broth dilution	ATCC10031	18 h	4 mg/L
NC[C@H]1O[C@H](O[C@H]2[C@H](O)[C@@H](O[C@H]3O[C@H](CO)[C@@H](O)[C@H](N)[C@H]3O)[C@H](N)C[C@@H]2N)[C@H](N)C[C@@H]1O	broth dilution	ATCC700603		1.3 µM
CN(C)[C@@H]1C(O)=C(C(N)=O)C(=O)[C@@]2(O)C(O)=C3C(=O)c4c(cc5ccc(CN6CC(F)(F)C6)cc5c4O)C[C@H]3C[C@@H]12	broth dilution	ATCC13883		32 mg/L
CC1=NN(CNc2c(O)c(S(=O)(=O)O)cc3ccccc23)C(=O)C1=NNn1c(-c2ccccc2)nc2ccccc2c1=O	broth dilution		24 h	83.7 µM
CCn1cc(C(=O)O)c(=O)c2cc(F)c(N3CCNCC3)cc21	broth dilution	ATCC43816		2 µM
NC1CCCCc2c1[nH]c1cc(Cl)c(Cl)cc21 (stereo not drawn)	broth dilution	ATCC10031		2 mg/L
O=C1CN(/N=C/c2ccc([N+](=O)[O-])o2)C(=O)N1	broth dilution	ATCC700603		320 µM
CC1=NN(CNc2ccc(Cl)cc2)C(=O)C1=NNn1c(-c2ccccc2)nc2ccccc2c1=O	broth dilution		24 h	51.5 µM
C/C(=C\c1ccc(C#N)cc1)C(=O)Nc1ccc(C(=O)N[C@@H](CC(N)=O)C(=O)Nc2ccc(C(=O)Nc3ccc(C(=O)Nc4ccc(C(=O)O)cc4)c(O)c3OC(C)C)cc2)cc1		DSM30104		> 64 mg/L
C[C@@H]1O[C@@H]1P(=O)(O)O	broth dilution	ATCC700603		80 µM
O=C1NN=C(N=Cc2ccc(O)cc2O)C1=NNn1c(-c2ccccc2)nc2ccccc2c1=O	broth dilution		24 h	53.5 µM
CC(=O)NC[C@H]1CN(c2ccc(N3CCOCC3)c(F)c2)C(=O)O1	broth dilution	ATCC700603		1280 µM
CN(C)[C@@H]1C(O)=C(C(N)=O)C(=O)[C@@]2(O)C(O)=C3C(=O)c4c(cc5ccc(CN6CCCCC6)cc5c4O)C[C@H]3C[C@@H]12	broth dilution	ATCC13883		4 mg/L
Cn1c(SCc2ccc(Cl)cc2)nnc1-c1cncc(C#Cc2ccccc2)c1				≥ 20 mg/L
NC[C@@H]1O[C@H](O[C@H]2[C@@H](O)[C@H](O[C@@H]3[C@@H](O)[C@H](N)C[C@H](N)[C@H]3O[C@H]3O[C@H](CO)[C@@H](O)[C@H](O)[C@H]3N)O[C@@H]2CO)[C@H](N)[C@@H](O)[C@@H]1O				1 mg/L
O=C(Nc1ccc2c(c1)OC(F)(F)O2)Nc1ccc(Cl)c(C(F)(F)F)c1		DSM30104		> 100 µM
